Laboratory results from article PMC8092417 (Anti-cancer drugs, 2020).
pIC50: −log10 of the molar value.

Assays:
TU-BcX-2K1 tumors = assay: qRT-PCR of ex vivo treated PDX tumor pieces; type: cell-based, human; details: TU-BcX-2K1 tumor pieces, 1 μM, 72 hours
BT549 cells = assay: Transwell migration assay; type: cell-based, human; details: BT549, pretreated 1 μM 72 hours, 24 hours migration
Summary of the method: (§1)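 Cells were pretreated 72 h with test compound (1 μM) or DMSO, and viable cells were then seeded into transwell chambers for 24 h. Non-migrated cells were removed. Migrated cells were fixed, crystal violet-stained, imaged by brightfield and counted. Counts were normalized to DMSO per cell line; triplicate experiments.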

TU-BcX-4IC cells [1] = assay: Transwell migration assay; type: cell-based, human; details: pretreated 1 μM 72 hours, 24 hours migration
Summary of the method: as §1

MDA-MB-231 cells = assay: Ki-67 immunofluorescence staining for proliferation; type: cell-based, human; details: MDA-MB-231, 1 μM, 72 hours
TU-BcX-4IC explants = assay: Western blot of treated PDX tumor explants; type: cell-based, human; details: 24 hours
MDA-MB-231 M2 spheres [2] = assay: In vivo inoculation of pre-treated spheres, tumorigenesis and metastasis; set-up: species or system SCID/Beige mice; details: MDA-MB-231 M2 spheres pre-treated 1 μM 72 hours; all cell concentrations
Summary of the method: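 M2 spheres were treated 72 h at 1 μM or with DMSO under low attachment, dissociated with TrypLE, and counted by Trypan Blue so that only viable cells were injected. Cells (1,000–200,000) went bilaterally into the mammary fat pads of SCID/Beige mice (N=5). Tumors were caliper-measured biweekly, then resected; mice were killed 20 days later. Lungs and livers were formalin-fixed, paraffin-embedded and H&E-stained, and metastases were quantified.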

BT-549 cells = assay: Crystal violet staining, cells remaining / viability dose-response; type: cell-based, human
Summary of the method: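 Cells were plated at 5,000/well in 5% charcoal-stripped DMEM for 48 h, then exposed to test compound or DMSO vehicle for 72 h at 37 °C, 5% CO2. They were fixed with glutaraldehyde for 20 min and stained for 20 min with 0.1% crystal violet in 90% methanol. After overnight drying, cells were lysed in 33% acetic acid and read at 620 nm. Signal was normalized to DMSO and plotted as dose-response.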

TU-BcX-49S tumors = assay: qRT-PCR of ex vivo treated PDX tumor pieces; type: cell-based, human; details: TU-BcX-49S tumor pieces, 1 μM, 72 hours
TU-BcX-4IC M2 spheres [3] = assay: Mammosphere formation and area quantification; type: cell-based, human; details: 7 days treatment
Summary of the method: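 Cells were plated at 1,000/well in low-attachment plates in serum-free F12/DMEM with B-27 and left 24 h to form spheres. Spheres were then exposed to test compound or DMSO for one week, re-dosed every three days. Spheres were imaged at 40X or 100X, and length and width were measured to calculate area, which was compared with DMSO controls.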

TU-BcX-4IC cells [4] = assay: qRT-PCR of epithelial and mesenchymal genes; type: cell-based, human; details: 1 μM, 72 hours
Summary of the method: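 Cells were treated 72 h with test compound (1 μM) or DMSO. Total RNA was column-isolated and checked for quantity and quality by absorbance (260, 280 nm). Then 2 μg total RNA was reverse-transcribed and gene expression measured by qRT-PCR.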

MDA-MB-231 M2 spheres [5] = assay: Mammosphere formation and area quantification; type: cell-based, human; details: MDA-MB-231, 7 days treatment
Summary of the method: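 MDA-MB-231 cells were seeded at 1,000/well in low-attachment wells in serum-free F12/DMEM plus B-27 and allowed 24 h to form spheres. Spheres were then treated with test compound or DMSO for one week, re-dosed every three days. Imaging was at 40X or 100X. Sphere length and width were measured, area was calculated, and values were compared with DMSO controls.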

TU-BcX-4IC cells [6] = assay: Phalloidin immunofluorescence with morphometric quantification; type: cell-based, human; details: 1 μM, 72 hours
PDGFRB = PDGFRB (Homo sapiens, UniProt P09619); assay: Kinase inhibition assay; type: biochemical; details: 1 μM
TU-BcX-4IC PDX model = assay: In vivo treatment of TU-BcX-4IC implants, tumor growth and metastasis; set-up: species or system SCID/Beige mice; details: 25 mg/kg bid intraperitoneally, 15 days, vs DMSO vehicle
Summary of the method: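 Female SCID/Beige mice (5/group) received bilateral mammary fat pad implants of TU-BcX-4IC tumour pieces (3 × 3 mm). Twice-daily intraperitoneal dosing with test compound or DMSO vehicle began 24 h after implantation. At sacrifice, lungs and livers were formalin-fixed, paraffin-embedded, sectioned and H&E-stained. Lesion area and number per section were quantified.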

TU-BcX-4IC tumors = assay: qRT-PCR of ex vivo treated PDX tumor pieces; type: cell-based, human; details: TU-BcX-4IC tumor pieces, 1 μM, 72 hours
TU-BcX-4IC M2 spheres [7] = assay: In vivo inoculation of pre-treated spheres, tumorigenesis and metastasis; set-up: species or system SCID/Beige mice; details: 100,000 cells per injection
Summary of the method: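 TU-BcX-4IC M2 spheres were pre-exposed to test compound (1 μM) or DMSO for 72 h under low attachment. Spheres were dissociated to single cells with TrypLE, and only trypan blue-excluding viable cells were used. 100,000 cells/injection went bilaterally into the mammary fat pad of SCID/Beige mice (5/group). Tumours were measured biweekly by caliper, then resected. Mice were killed 20 days later, and lungs and livers were formalin-fixed, paraffin-embedded and H&E-stained for metastases.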

LOK = LOK (Homo sapiens, UniProt O94804); assay: Kinase inhibition assay; type: biochemical; details: 1 μM
TU-BcX-2O0 tumors = assay: qRT-PCR of ex vivo treated PDX tumor pieces; type: cell-based, human; details: TU-BcX-2O0 tumor pieces, 1 μM, 72 hours
RET = RET (Homo sapiens, UniProt P07949); assay: Kinase inhibition assay; type: biochemical; details: 1 μM
TU-BcX-4IC cells [8] = assay: Crystal violet staining, cells remaining / viability dose-response; type: cell-based, human; details: 1 μM, 72 hours
[9] = TU-BcX-4IC M2 spheres pre-treated 1 μM 72 hours

Sequence of LOK (O94804 whole entry): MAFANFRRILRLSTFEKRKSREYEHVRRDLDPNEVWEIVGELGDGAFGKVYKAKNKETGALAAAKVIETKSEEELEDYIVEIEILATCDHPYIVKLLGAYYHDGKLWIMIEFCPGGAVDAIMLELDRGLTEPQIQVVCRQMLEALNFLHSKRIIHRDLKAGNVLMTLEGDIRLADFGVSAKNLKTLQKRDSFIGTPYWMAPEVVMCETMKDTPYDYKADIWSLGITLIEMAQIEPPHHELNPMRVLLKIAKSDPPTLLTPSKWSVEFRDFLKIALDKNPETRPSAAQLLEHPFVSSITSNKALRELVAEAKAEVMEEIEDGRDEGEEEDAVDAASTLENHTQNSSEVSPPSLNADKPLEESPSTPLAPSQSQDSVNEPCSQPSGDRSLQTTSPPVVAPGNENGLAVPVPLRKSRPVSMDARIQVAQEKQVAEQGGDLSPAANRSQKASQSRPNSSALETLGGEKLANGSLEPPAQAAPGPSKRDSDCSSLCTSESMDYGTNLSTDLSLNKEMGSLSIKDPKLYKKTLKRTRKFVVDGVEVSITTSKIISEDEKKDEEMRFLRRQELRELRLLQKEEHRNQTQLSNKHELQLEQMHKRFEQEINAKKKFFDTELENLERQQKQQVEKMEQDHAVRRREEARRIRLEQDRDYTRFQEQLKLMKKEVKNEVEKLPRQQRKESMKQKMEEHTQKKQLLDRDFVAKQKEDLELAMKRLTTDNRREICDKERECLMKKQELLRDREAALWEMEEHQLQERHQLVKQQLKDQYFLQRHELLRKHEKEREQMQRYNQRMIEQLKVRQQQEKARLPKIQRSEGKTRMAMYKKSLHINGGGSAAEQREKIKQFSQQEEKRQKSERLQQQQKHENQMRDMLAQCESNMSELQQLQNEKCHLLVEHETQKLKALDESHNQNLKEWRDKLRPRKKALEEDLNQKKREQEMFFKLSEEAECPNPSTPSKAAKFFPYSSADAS
Sequence of RET (P07949 29-1114): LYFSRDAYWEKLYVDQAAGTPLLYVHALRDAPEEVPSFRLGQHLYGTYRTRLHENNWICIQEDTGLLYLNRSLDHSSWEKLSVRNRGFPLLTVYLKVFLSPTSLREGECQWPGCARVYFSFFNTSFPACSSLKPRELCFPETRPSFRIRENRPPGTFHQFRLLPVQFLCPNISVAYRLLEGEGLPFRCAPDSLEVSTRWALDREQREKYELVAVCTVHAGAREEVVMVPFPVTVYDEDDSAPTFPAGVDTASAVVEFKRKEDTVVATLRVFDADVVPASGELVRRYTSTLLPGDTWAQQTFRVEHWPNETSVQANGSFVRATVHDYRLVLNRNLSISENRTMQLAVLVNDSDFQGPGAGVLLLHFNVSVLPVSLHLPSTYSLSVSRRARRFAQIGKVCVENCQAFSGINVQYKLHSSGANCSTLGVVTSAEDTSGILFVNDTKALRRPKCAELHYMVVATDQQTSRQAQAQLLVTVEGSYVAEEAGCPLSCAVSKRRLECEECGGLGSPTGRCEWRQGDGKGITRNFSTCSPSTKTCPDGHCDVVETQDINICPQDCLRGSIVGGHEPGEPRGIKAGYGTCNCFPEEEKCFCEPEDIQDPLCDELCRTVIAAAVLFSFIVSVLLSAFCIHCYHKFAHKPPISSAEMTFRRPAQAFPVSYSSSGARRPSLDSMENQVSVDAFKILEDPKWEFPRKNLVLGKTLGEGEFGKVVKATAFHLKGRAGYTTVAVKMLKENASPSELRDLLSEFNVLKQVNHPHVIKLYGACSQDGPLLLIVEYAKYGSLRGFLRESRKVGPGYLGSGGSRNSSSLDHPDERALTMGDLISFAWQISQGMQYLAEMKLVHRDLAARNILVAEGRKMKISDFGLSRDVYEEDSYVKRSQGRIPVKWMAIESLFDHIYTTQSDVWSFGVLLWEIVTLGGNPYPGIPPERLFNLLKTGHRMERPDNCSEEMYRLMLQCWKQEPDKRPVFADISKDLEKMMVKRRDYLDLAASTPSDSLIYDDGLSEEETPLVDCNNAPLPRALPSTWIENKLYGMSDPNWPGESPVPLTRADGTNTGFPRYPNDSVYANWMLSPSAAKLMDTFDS
Sequence of PDGFRB (P09619 33-1106): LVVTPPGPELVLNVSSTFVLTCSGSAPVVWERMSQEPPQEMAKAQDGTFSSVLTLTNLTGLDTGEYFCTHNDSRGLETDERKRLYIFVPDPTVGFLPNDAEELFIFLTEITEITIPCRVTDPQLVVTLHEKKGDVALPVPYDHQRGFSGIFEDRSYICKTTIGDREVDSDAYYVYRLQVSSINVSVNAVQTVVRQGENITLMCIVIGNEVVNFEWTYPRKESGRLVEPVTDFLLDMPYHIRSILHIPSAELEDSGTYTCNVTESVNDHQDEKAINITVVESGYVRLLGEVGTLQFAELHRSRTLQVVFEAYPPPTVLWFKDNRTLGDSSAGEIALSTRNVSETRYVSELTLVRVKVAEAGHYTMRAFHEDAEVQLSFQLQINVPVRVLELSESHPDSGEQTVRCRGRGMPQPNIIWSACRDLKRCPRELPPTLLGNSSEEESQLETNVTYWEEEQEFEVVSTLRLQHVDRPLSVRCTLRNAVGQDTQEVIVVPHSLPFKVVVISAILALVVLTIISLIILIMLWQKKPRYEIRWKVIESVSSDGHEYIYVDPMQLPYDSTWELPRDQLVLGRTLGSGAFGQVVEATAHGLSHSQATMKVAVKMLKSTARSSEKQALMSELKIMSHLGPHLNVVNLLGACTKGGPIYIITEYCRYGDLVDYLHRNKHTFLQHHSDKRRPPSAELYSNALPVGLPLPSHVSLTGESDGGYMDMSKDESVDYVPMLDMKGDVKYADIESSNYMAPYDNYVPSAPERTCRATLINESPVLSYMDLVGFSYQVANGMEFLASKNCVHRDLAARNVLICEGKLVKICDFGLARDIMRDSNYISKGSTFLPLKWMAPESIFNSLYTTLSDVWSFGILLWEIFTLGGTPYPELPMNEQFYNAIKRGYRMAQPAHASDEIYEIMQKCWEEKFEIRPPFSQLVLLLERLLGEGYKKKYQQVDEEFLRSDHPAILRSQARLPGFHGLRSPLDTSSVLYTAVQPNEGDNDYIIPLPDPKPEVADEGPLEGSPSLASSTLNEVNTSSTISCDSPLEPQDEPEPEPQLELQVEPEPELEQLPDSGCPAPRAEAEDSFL

C[C@@H](Oc1cc(-n2cnc3ccc(NC(=O)NC(C)(C)C)cc32)sc1C(N)=O)c1ccccc1Cl [GSK346294A]
CD24 mRNA expression (TU-BcX-2K1 tumors): increased CD24 expression
CDH1 mRNA expression (TU-BcX-2K1 tumors): increased epithelial markers CDH1 mRNA expression
Transwell cell migration (BT549 cells): most suppressive effects on cell migration
Transwell cell migration (TU-BcX-4IC cells [1]): most suppressive effects on cell migration
Ki-67 positive cells (cell proliferation) (MDA-MB-231 cells): increased the total number of cells expressing the Ki-67 marker
CDH1 protein expression (TU-BcX-4IC explants): increased CDH1 protein
MMP9 protein expression (TU-BcX-4IC explants): suppressed the mesenchymal-associated proteins MMP9 and ZEB1
ZEB1 protein expression (TU-BcX-4IC explants): suppressed the mesenchymal-associated proteins MMP9 and ZEB1
Area and number of lung and liver metastases (MDA-MB-231 M2 spheres [2]): consistently suppressed both overall area and number of metastases in all cell concentrations, although not significantly
Number of cells remaining compared to DMSO controls (BT-549 cells; BT-549, 1 μM, 72 hours): decreased the number of cells remaining
pIC50 (BT-549 cells; Homo sapiens, BT-549, 72 h, read-out: IC-50, number of cells remaining): 6.00
CDH1 mRNA expression (TU-BcX-49S tumors): increased epithelial markers CDH1 mRNA expression
Mammosphere formation (sphere area) (TU-BcX-4IC M2 spheres [3]): significantly suppressed mammosphere formation
MMP9 mRNA expression (TU-BcX-4IC cells [4]): Neither GSK346294A nor GSK448459A affected MMP9 expression
ZEB1 mRNA expression (TU-BcX-4IC cells [4]): suppressed ZEB1 expression in TU-BcX-4IC cells albeit not significantly
cFOS mRNA expression (TU-BcX-4IC cells [4]): suppressive effects in all three TNBC cell lines, although not significantly
Sphere area (MDA-MB-231 M2 spheres [5]): significantly increased sphere area
Nuclear area fraction (TU-BcX-4IC cells [6]): most significantly reduced nuclear area fraction
Total cell area (TU-BcX-4IC cells [6]): largest overall areas
Activity against PDGFRB (PDGFRB): moderate activity
Area of liver metastases per section (TU-BcX-4IC PDX model): minimally suppressed the area of liver metastases
Area of lung metastases per section (TU-BcX-4IC PDX model): did not affect the area of lung metastases
Growth of the primary tumor (TU-BcX-4IC PDX model): did not affect growth of the tumor
Metastasis to lungs and livers, overall (TU-BcX-4IC PDX model): did not effectively suppress metastasis
Number of liver metastases per section (TU-BcX-4IC PDX model): minimally suppressed
Number of metastases per lung section (TU-BcX-4IC PDX model): minimally reduce the overall number of metastases per lung section
MMP9 mRNA levels (TU-BcX-4IC tumors): did not reduce MMP9 levels
Reversal of mesenchymal phenotype on a transcript level (TU-BcX-4IC tumors): did not reverse the mesenchymal phenotype
Area of liver metastases (TU-BcX-4IC M2 spheres [7]; [9]): did not suppress
Area of lung metastasis (TU-BcX-4IC M2 spheres [7]; [9]): suppressed area of lung metastasis
Total number of lung lesions (TU-BcX-4IC M2 spheres [7]; [9]): significantly suppresses total number of lesions
Tumor formation of pre-treated spheres (TU-BcX-4IC M2 spheres [7]; [9]): significantly suppressed tumor formation
Number of liver metastases (TU-BcX-4IC M2 spheres [7]; TU-BcX-4IC MS2 spheres pre-treated 1 μM 72 hours): did not suppress
Activity against LOK (LOK): moderate activity
Binding activity to LOK (LOK): 36%
MMP9 mRNA levels (TU-BcX-2O0 tumors): did not reduce MMP9 levels
Reversal of mesenchymal phenotype on a transcript level (TU-BcX-2O0 tumors): did not reverse the mesenchymal phenotype
Activity against RET (RET): moderate activity
Number of cells remaining compared to DMSO controls (TU-BcX-4IC cells [8]): decreased the number of cells remaining
